Source: ChEMBL document CHEMBL3098082, “Design, synthesis, molecular docking and 3D-QSAR studies of potent inhibitors of enoyl-acyl carrier protein reductase as potential antimycobacterial agents” (Eur J Med Chem, 2014)
In brackets after ≈: the same amount, converted by molar mass.

What was measured:
[1] = test system: Mycobacterium tuberculosis; test: Antimycobacterial activity against Mycobacterium tuberculosis H37Rv after 5 days by microplate alamar blue assay; assay type: functional; conditions: for MIC: Mycobacterium tuberculosis, H37Rv, 120 h
Method in brief: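 M. tuberculosis H37Rv in Middlebrook 7H9 broth; compounds serially diluted on plate at 0.2–100 […] (so in the source); isoniazid reference. Incubated 37 C, 5 days, then 1:1 alamar blue/10% Tween 80 added, further 24 h. Blue = no growth, pink = growth; MIC = lowest concentration preventing blue-to-pink change.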

A549 = test: Cytotoxicity against human A549 cells by MTT assay; assay type: cell-based
Vero = test: Cytotoxicity against african green monkey Vero cells by MTT assay; assay type: cell-based; conditions: Chlorocebus sabaeus

Compound | -logMIC [1] | MIC [1] [µg/mL] | IC50 (A549) [µM] | IC50 (Vero) [µM]
C/C(=N\NC(N)=S)c1ccc(-n2cccc2)cc1 | 4.301 | 50 (≈ 194 µM) |  | 
C/C(=N\NC(N)=O)c1ccc(-n2cccc2)cc1 | 4 | 100 (≈ 413 µM) |  | 
C/C(=N\NC(=O)c1ccncc1)c1ccc(-n2c(C)ccc2C)cc1 | 4 | 100 (≈ 301 µM) |  | 
C/C(=N\NC(=O)c1cccnc1)c1ccc(-n2c(C)ccc2C)cc1 | 4 | 100 (≈ 301 µM) |  | 
C/C(=N\NC(=O)c1ccc(-n2cccc2)cc1)c1ccc(-n2c(C)ccc2C)cc1 | 4.301 | 50 (≈ 126 µM) |  | 
C/C(=N\NC(=O)c1ccc(-n2c(C)ccc2C)cc1)c1ccc(-n2c(C)ccc2C)cc1 | 4.602 | 25 (≈ 58.9 µM) |  | 
C/C(=N\NC(=O)c1ccccc1)c1ccc(-n2c(C)ccc2C)cc1 | 4.602 | 25 (≈ 75.4 µM) |  | 
C/C(=N\NC(=O)c1ccc(C)cc1)c1ccc(-n2c(C)ccc2C)cc1 | 4.602 | 25 (≈ 72.4 µM) |  | 
C/C(=N\NC(=O)c1ccc(Cl)cc1)c1ccc(-n2c(C)ccc2C)cc1 | 4.602 | 25 (≈ 68.3 µM) |  | 
C/C(=N\NC(=O)c1ccc(Br)cc1)c1ccc(-n2c(C)ccc2C)cc1 | 4.602 | 25 (≈ 60.9 µM) |  | 
C/C(=N\NC(=O)c1ccccc1Cl)c1ccc(-n2c(C)ccc2C)cc1 | 4.903 | 12.5 (≈ 34.2 µM) |  | 
C/C(=N\NC(=O)c1ccc(O)cc1)c1ccc(-n2c(C)ccc2C)cc1 | 4.602 | 25 (≈ 72 µM) |  | 
C/C(=N\NC(=O)COc1ccccc1)c1ccc(-n2c(C)ccc2C)cc1 | 6.097 | 0.8 (≈ 2.21 µM) |  | 
C/C(=N\NC(=O)COc1ccc(C)cc1)c1ccc(-n2c(C)ccc2C)cc1 | 5.505 | 3.12 (≈ 8.32 µM) |  | 
C/C(=N\NC(=O)COc1ccc(Cl)cc1)c1ccc(-n2c(C)ccc2C)cc1 | 5.505 | 3.12 (≈ 7.89 µM) |  | 
C/C(=N\NC(=O)COc1ccc(Br)cc1)c1ccc(-n2c(C)ccc2C)cc1 | 5.204 | 6.25 (≈ 14.2 µM) |  | 
C/C(=N\NC(=O)COc1ccccc1Cl)c1ccc(-n2c(C)ccc2C)cc1 | 4.301 | 50 (≈ 126 µM) |  | 
C/C(=N\NC(=O)COc1ccc(O)cc1)c1ccc(-n2c(C)ccc2C)cc1 | 4.602 | 25 (≈ 66.2 µM) |  | 
C/C(=N\NC(=O)COc1c(Cl)cc(Cl)cc1Cl)c1ccc(-n2c(C)ccc2C)cc1 | 4.903 | 12.5 (≈ 26.9 µM) |  | 
C/C(=N\NC(=O)COc1cccc2ccccc12)c1ccc(-n2c(C)ccc2C)cc1 | 6.699 | 0.2 (≈ 0.486 µM) | 269 | 277
C/C(=N\NC(=O)COc1ccc2ccccc2c1)c1ccc(-n2c(C)ccc2C)cc1 | 6.699 | 0.2 (≈ 0.486 µM) | 260 | 255
C/C(=N\NS(=O)(=O)c1ccc(C)cc1)c1ccc(-n2c(C)ccc2C)cc1 | 6.398 | 0.4 (≈ 1.05 µM) | 277 | 279
CC(=O)Nc1ccc(S(=O)(=O)N/N=C(\C)c2ccc(-n3c(C)ccc3C)cc2)cc1 | 6.097 | 0.8 (≈ 1.88 µM) |  | 
C/C(=N\NS(=O)(=O)c1ccc(N)cc1)c1ccc(-n2c(C)ccc2C)cc1 | 4.903 | 12.5 (≈ 32.7 µM) |  | 
C/C(=N\Nc1ccccc1)c1ccc(-n2c(C)ccc2C)cc1 | 4.602 | 25 (≈ 82.4 µM) |  | 
C/C(=N\Nc1ccc([N+](=O)[O-])cc1[N+](=O)[O-])c1ccc(-n2c(C)ccc2C)cc1 | 4.903 | 12.5 (≈ 31.8 µM) |  | 
C/C(=N\NC(N)=S)c1ccc(-n2c(C)ccc2C)cc1 | 4.301 | 50 (≈ 175 µM) |  | 

Compound | -logMIC [1] | MIC [1] [µg/mL] | IC50 (A549) [µM] | IC50 (Vero) [µM]
C/C(=N\NC(N)=O)c1ccc(-n2c(C)ccc2C)cc1 | 4.301 | 50 (≈ 185 µM) |  | 
C/C(=N\NC(=O)c1ccncc1)c1ccc(-n2cccc2)cc1 | 4.301 | 50 (≈ 164 µM) |  | 
C/C(=N\NC(=O)c1cccnc1)c1ccc(-n2cccc2)cc1 | 4.301 | 50 (≈ 164 µM) |  | 
C/C(=N\NC(=O)c1ccc(-n2cccc2)cc1)c1ccc(-n2cccc2)cc1 | 4.903 | 12.5 (≈ 33.9 µM) |  | 
C/C(=N\NC(=O)c1ccc(-n2c(C)ccc2C)cc1)c1ccc(-n2cccc2)cc1 | 4.602 | 25 (≈ 63.1 µM) |  | 
C/C(=N\NC(=O)c1ccccc1)c1ccc(-n2cccc2)cc1 | 4.301 | 50 (≈ 165 µM) |  | 
C/C(=N\NC(=O)c1ccc(C)cc1)c1ccc(-n2cccc2)cc1 | 4.301 | 50 (≈ 158 µM) |  | 
C/C(=N\NC(=O)c1ccc(Cl)cc1)c1ccc(-n2cccc2)cc1 | 4.301 | 50 (≈ 148 µM) |  | 
C/C(=N\NC(=O)c1ccc(Br)cc1)c1ccc(-n2cccc2)cc1 | 4.301 | 50 (≈ 131 µM) |  | 
C/C(=N\NC(=O)c1ccccc1Cl)c1ccc(-n2cccc2)cc1 | 4.602 | 25 (≈ 74 µM) |  | 
C/C(=N\NC(=O)c1ccc(O)cc1)c1ccc(-n2cccc2)cc1 | 4.903 | 12.5 (≈ 39.1 µM) |  | 
C/C(=N\NC(=O)COc1ccccc1)c1ccc(-n2cccc2)cc1 | 4.903 | 12.5 (≈ 37.5 µM) |  | 
C/C(=N\NC(=O)COc1ccc(C)cc1)c1ccc(-n2cccc2)cc1 | 4.903 | 12.5 (≈ 36 µM) |  | 
C/C(=N\NC(=O)COc1ccc(Cl)cc1)c1ccc(-n2cccc2)cc1 | 4.903 | 12.5 (≈ 34 µM) |  | 
C/C(=N\NC(=O)COc1ccc(Br)cc1)c1ccc(-n2cccc2)cc1 | 4.301 | 50 (≈ 121 µM) |  | 
C/C(=N\NC(=O)COc1ccccc1Cl)c1ccc(-n2cccc2)cc1 | 4.602 | 25 (≈ 68 µM) |  | 
C/C(=N\NC(=O)COc1ccc(O)cc1)c1ccc(-n2cccc2)cc1 | 4.602 | 25 (≈ 71.6 µM) |  | 
C/C(=N\NC(=O)COc1c(Cl)cc(Cl)cc1Cl)c1ccc(-n2cccc2)cc1 | 4.301 | 50 (≈ 114 µM) |  | 
C/C(=N\NC(=O)COc1cccc2ccccc12)c1ccc(-n2cccc2)cc1 | 6.398 | 0.4 (≈ 1.04 µM) | 243 | 240
C/C(=N\NC(=O)COc1ccc2ccccc2c1)c1ccc(-n2cccc2)cc1 | 6.699 | 0.2 (≈ 0.522 µM) | 247 | 249
C/C(=N\NS(=O)(=O)c1ccc(C)cc1)c1ccc(-n2cccc2)cc1 | 6.097 | 0.8 (≈ 2.26 µM) |  | 
CC(=O)Nc1ccc(S(=O)(=O)N/N=C(\C)c2ccc(-n3cccc3)cc2)cc1 | 6.699 | 0.2 (≈ 0.504 µM) | 257 | 263
C/C(=N\NS(=O)(=O)c1ccc(N)cc1)c1ccc(-n2cccc2)cc1 | 5.204 | 6.25 (≈ 17.6 µM) |  | 
C/C(=N\Nc1ccccc1)c1ccc(-n2cccc2)cc1 | 4.903 | 12.5 (≈ 45.4 µM) |  | 
C/C(=N\Nc1ccc([N+](=O)[O-])cc1[N+](=O)[O-])c1ccc(-n2cccc2)cc1 | 4.903 | 12.5 (≈ 34.2 µM) |  | 
NNC(=O)c1ccncc1 [ISONIAZID] |  | 0.25 (≈ 1.82 µM) | > 450 | > 450
Oc1cc(Cl)ccc1Oc1ccc(Cl)cc1Cl [TRICLOSAN] |  | 10 (≈ 34.5 µM) |  | 
